Measured values as given in ChEMBL document CHEMBL1142380, “Synthesis, in vitro characterization, and radiolabeling of reboxetine analogs as potential PET radioligands for imaging the norepinephrine transporter” (Bioorg Med Chem, 2008).

Columns and labels:
[1] = target: Sodium-dependent serotonin transporter (Homo sapiens, UniProt P31645); test: Displacement of [3H]citalopram from human SERT expressed in HEK293 cells; format: cell-based
Summary of the method: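 Membranes from HEK-293 cells stably expressing hSERT, 30–70 µg protein, with [3H]citalopram. Buffer: 53 mM Tris, 126 mM NaCl, 5.3 mM KCl, pH 7.9. Incubated 2 h at room temperature. Competitor tested at 12 concentrations, 10^-13 to 10^-5 M, in triplicate. Ended by cold-buffer vacuum filtration on 0.3% PEI-soaked GF/B filters. Ki given as geometric mean of ≥3 separate assays.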

Homo sapiens [2] = species on record: Homo sapiens; test: Selectivity ratio of Ki for human DAT to Ki for human NET
Homo sapiens [3] = species on record: Homo sapiens; test: Selectivity ratio of Ki for human SERT to Ki for human NET
[4] = target: Sodium-dependent noradrenaline transporter (Homo sapiens, UniProt P23975); test: Displacement of [3H]nisoxetine from human NET expressed in HEK293 cells; format: cell-based
Summary of the method: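 Membranes from HEK-293 cells stably expressing hNET (grown in DMEM, 10% FBS, Geneticin), 30–70 µg protein per tube, with [3H]nisoxetine. Buffer: 53 mM Tris, 320 mM NaCl, 5.3 mM KCl, pH 7.4 at 4 °C. Incubated 4 h at 4 °C. Competitor tested at 12 concentrations, 10^-13 to 10^-5 M, in triplicate. Filtered on PEI-soaked GF/B filters. Ki given as geometric mean of ≥3 assays.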

[5] = target: Sodium-dependent dopamine transporter (Homo sapiens, UniProt Q01959); test: Displacement of [125I]RTI-55 from human DAT expressed in HEK-293 cells
Sequence of Sodium-dependent dopamine transporter (Q01959 whole entry): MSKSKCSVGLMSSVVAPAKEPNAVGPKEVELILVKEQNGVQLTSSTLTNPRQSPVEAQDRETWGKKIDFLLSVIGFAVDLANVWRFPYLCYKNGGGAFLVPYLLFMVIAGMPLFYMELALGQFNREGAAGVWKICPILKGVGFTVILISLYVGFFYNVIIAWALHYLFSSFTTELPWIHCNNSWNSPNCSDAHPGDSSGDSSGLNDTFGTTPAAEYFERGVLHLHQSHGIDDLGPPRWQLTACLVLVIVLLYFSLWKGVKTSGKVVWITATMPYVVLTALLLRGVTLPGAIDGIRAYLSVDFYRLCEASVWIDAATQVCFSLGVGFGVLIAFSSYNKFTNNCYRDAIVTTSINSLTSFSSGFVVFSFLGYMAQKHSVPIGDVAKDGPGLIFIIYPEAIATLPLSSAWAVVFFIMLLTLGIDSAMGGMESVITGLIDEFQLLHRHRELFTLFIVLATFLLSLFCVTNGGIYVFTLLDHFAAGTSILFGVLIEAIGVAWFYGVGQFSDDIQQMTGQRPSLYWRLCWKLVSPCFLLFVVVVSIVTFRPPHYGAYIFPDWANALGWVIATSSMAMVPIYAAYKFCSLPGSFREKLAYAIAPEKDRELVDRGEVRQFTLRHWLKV

Sequence of Sodium-dependent serotonin transporter (P31645 whole entry): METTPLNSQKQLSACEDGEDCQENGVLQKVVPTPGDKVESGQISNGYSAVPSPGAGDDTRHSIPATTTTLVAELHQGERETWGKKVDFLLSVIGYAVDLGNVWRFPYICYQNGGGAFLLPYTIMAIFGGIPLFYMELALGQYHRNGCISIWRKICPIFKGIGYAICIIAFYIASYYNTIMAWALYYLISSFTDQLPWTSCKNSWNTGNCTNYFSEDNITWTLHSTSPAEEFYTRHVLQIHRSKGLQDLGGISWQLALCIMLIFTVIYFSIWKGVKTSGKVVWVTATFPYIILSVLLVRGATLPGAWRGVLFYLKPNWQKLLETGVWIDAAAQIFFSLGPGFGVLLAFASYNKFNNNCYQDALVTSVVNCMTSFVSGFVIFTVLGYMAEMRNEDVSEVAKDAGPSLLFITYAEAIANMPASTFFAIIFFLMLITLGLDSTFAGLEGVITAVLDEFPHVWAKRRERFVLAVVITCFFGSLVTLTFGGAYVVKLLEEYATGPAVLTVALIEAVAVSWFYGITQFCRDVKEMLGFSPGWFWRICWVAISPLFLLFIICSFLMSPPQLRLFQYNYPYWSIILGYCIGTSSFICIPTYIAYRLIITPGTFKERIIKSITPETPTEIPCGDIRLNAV
Sequence of Sodium-dependent noradrenaline transporter (P23975 whole entry): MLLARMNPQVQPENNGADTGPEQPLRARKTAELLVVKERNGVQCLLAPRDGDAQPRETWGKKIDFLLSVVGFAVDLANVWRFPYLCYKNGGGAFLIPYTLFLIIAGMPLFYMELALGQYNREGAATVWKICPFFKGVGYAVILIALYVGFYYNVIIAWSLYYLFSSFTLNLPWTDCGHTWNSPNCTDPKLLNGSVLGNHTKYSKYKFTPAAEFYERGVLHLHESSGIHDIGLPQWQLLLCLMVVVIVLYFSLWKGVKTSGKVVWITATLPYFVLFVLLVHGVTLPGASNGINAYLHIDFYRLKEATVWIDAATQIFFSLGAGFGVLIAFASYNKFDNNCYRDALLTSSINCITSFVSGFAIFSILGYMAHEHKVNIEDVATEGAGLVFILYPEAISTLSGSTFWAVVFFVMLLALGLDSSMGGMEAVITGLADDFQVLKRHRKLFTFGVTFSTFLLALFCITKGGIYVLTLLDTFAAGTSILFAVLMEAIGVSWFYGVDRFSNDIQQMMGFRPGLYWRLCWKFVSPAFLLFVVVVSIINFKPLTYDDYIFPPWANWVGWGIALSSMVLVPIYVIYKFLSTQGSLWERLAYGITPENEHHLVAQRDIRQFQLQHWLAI

Structure (SMILES) | Ki [1] [µM] | Ratio Ki (Homo sapiens [2]) | Ratio Ki (Homo sapiens [3]) | Ki [4] [µM] | Ki [5] [µM]
CSc1ccccc1O[C@@H](c1ccccc1)[C@@H]1CNCCO1 | 0.0909 | > 3000 | 44 | 0.00206 | > 6
COC(=O)c1ccccc1O[C@@H](c1ccccc1)[C@@H]1CNCCO1 | 0.614 | > 2000 | 465 | 0.00132 | > 3
COC(=O)c1ccccc1S[C@@H](c1ccccc1)[C@@H]1CNCCO1 | 0.498 | > 20000 | 369 | 0.00135 | > 30
COc1ccccc1S[C@@H](c1ccccc1)[C@@H]1CNCCO1 | 0.00969 | > 4000 | 13 | 0.00076 | > 4
FCCCOc1ccccc1S[C@@H](c1ccccc1)[C@@H]1CNCCO1 | 0.121 | > 7000 | 100 | 0.00121 | > 9
COc1ccccc1O[C@@H](c1ccccc1)[C@@H]1CNCCO1 | 0.185 | > 10000 | 195 | 0.00095 | > 10
FCCOc1ccccc1S[C@@H](c1ccccc1)[C@@H]1CNCCO1 | 0.733 | > 10000 | 733 | 0.001 | > 10
